Key:
[1] = (§1) Drug metabolism in Sprague-Dawley rat liver microsomes after 30 mins by LC-ESI-MS analysis; type: ADME; details: Sprague-Dawley, liver microsomes
Outline: (§2)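 2'-OH-TCC at 0.2, 0.5, 1, 2, 3, 5, 10 and 50 µM incubated with liver microsomes (alamethicin, MgCl2, saccharolactone, UDPGA; 37 °C), sampled at 5, 10, 15 and 30 min. Samples ≥5 µM diluted 1:9 in ACN; LC-ESI-MS. KM and vmax fitted from rate vs concentration; intrinsic clearance derived from these; mean and SD of three.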

Liver microsome = experiment: as §1; type: ADME; details: microsomes, 0.5 h; outline: as §2
[2] = Drug metabolism in human intestinal microsomes assessed as N-glucuronide-triclocarban formation incubated for 5 mins prior to UDPGA addition measured after 5 to 30 mins by LC-UV analysis; type: ADME, Intestine, Microsome
Outline: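 Microsomes or UGT Supersomes (5 µg protein) were held 15 min on ice with alamethicin in 100 mM potassium phosphate pH 7.4. TCC was added at 10 µM (2% DMSO) with 10 mM MgCl2 and 10 mM saccharolactone, pre-warmed 5 min at 37 °C, then started with UDPGA. Samples at 5, 10, 15 and 30 min were quenched in ACN. Product was read by LC-UV at 265 nm; rate came from regression over time, three incubations.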

SMILES	Km at 0.5 h [1] [µM]	Vmax (Liver microsome) [nmol/min/mg]	Drug metabolism [2]
O=C(Nc1ccc(Cl)c(Cl)c1)Nc1ccc(Cl)cc1O	3.29	9.42	–
O=C(Nc1ccc(Cl)cc1)Nc1ccc(Cl)c(Cl)c1 [TRICLOCARBAN]	–	–	metabolite_not_detected
